According to ChEMBL document CHEMBL5236619, “Design and Optimization of 1H-1,2,3-Triazole-4-carboxamides as Novel, Potent, and Selective Inverse Agonists and Antagonists of PXR” (J Med Chem, 2022):
pEC50, pIC50: −log10 of the molar value. Calls of active or inactive are those of the source. No cut-off for these calls is given here.

Experiments:
PXR (NR1I2) [1] = target: T1, PXR (NR1I2) (Homo sapiens, UniProt O75469); assay: Inverse agonist activity at human PXR in human HepG2 cells co-expressing luciferase gene under control of CYP3A4 promoter assessed as inhibition in receptor basal activity at 10 uM incubated for 24 hrs by luminescence based analysis relative to control; format: cell-based
T1 sequence (O75469 whole entry): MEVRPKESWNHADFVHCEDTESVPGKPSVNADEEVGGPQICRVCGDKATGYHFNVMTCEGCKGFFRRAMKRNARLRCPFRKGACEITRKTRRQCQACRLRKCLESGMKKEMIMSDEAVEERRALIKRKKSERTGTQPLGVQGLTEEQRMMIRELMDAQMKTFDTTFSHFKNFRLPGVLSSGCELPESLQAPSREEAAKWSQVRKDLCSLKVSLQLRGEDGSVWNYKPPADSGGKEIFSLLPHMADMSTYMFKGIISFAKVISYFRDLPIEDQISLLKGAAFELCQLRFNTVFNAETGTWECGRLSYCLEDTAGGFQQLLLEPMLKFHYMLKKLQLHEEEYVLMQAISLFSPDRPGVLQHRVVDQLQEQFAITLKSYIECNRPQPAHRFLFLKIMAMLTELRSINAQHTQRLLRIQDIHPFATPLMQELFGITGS

[2] = target: T2, Nuclear receptor subfamily 1 group I member 2 (Homo sapiens, UniProt O75469); assay: Agonist activity at human PXR in human HepG2 cells co-expressing luciferase gene under control of CYP3A4 promoter assessed as transcriptional activation at 30 uM incubated for 24 hrs by luminescence based analysis; format: cell-based; conditions: hepg2, 24 h
T2 sequence (O75469 whole entry): T1 sequence (O75469 whole entry)

[3] = target: T3, PXR (NR1I2) ligand binding domain (Homo sapiens, UniProt O75469); assay: Inhibition of BODIPY FL vindoline binding to recombinant human GST-tagged PXR LBD (111 to 434 residues) expressed in baculovirus infected insect cells at 10 uM incubated for 1 mins under shaking condition followed by 60 mins under dark condition by TR-FRET assay relative to control; conditions: probe BODIPY FL vindoline, time 61 min
T3 sequence (O75469 whole entry): T1 sequence (O75469 whole entry)

[4] = target: T2, Nuclear receptor subfamily 1 group I member 2; assay: Inverse agonist activity at human PXR in human HepG2 cells co-expressing luciferase gene under control of CYP3A4 promoter assessed as inhibition of receptor basal activity incubated for 24 hrs by luminescence based analysis; format: cell-based
PXR (NR1I2) [5] = target: T1, PXR (NR1I2); assay: Antagonist activity at human PXR in human HepG2 cells co-expressing luciferase gene under control of CYP3A4 promoter assessed as inhibition in rifampicin-induced receptor activation at 10 uM incubated for 24 hrs by luminescence based analysis relative to control; format: cell-based
[6] = target: T2, Nuclear receptor subfamily 1 group I member 2; assay: Inhibition of BODIPY FL vindoline binding to recombinant human GST-tagged PXR LBD (111 to 434 residues) expressed in baculovirus infected insect cells incubated for 1 mins under shaking condition followed by 60 mins under dark condition by TR-FRET assay
HEK-293T = assay: Cytotoxicity against HEK293T cells assessed as reduction in cell viability measured after 24 to 72 hrs by celltiter-glo luminescent cell viability assay; format: toxicity, cell-based; conditions: human, time 24-72 hrs
Summary of the method: (§1)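 Cells seeded at 2,500 per well for 1-day or 5,000 per well for 3-day exposure. Viability read by CellTiter-Glo luminescence. Staurosporine (56 μM) set as 100% cytotoxicity. Each concentration run in quadruplicate, at least three times. % cytotoxicity plotted and fitted to a sigmoidal dose–response curve. Means and SDs from three independent experiments.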

HepG2 [7] = assay: Cytotoxicity against human HepG2 cells assessed as reduction in cell viability measured after 24 to 72 hrs by celltiter-glo luminescent cell viability assay; format: toxicity, cell-based; conditions: time 24-72 hrs; summary of the method: as §1
[8] = target: T2, Nuclear receptor subfamily 1 group I member 2; assay: Inverse agonist activity at human PXR in human HepG2 cells co-expressing luciferase gene under control of CYP3A4 promoter assessed as inhibition in receptor basal activity at 30 uM incubated for 24 hrs by luminescence based analysis; conditions: hepg2, 24 h
HepaRG = assay: Cytotoxicity against human HepaRG cells assessed as reduction in cell viability measured after 24 to 72 hrs by celltiter-glo luminescent cell viability assay; format: toxicity, cell-based; conditions: time 24-72 hrs; summary of the method: as §1
[9] = Cytotoxicity against […] Hepa1-6 cells assessed as reduction in cell viability measured after 24 to 72 hrs by celltiter-glo luminescent cell viability assay; format: toxicity, cell-based; conditions: time 24-72 hrs; summary of the method: as §1
[10] = target: T4, Bile acid receptor (Homo sapiens) (UniProt Q96RI1); assay: Effect on FXR activity in GeneBLAzer FXR-UAS-bla HEK 293T cells by fluorescence based analysis; format: cell-based
T4 sequence (whole entry): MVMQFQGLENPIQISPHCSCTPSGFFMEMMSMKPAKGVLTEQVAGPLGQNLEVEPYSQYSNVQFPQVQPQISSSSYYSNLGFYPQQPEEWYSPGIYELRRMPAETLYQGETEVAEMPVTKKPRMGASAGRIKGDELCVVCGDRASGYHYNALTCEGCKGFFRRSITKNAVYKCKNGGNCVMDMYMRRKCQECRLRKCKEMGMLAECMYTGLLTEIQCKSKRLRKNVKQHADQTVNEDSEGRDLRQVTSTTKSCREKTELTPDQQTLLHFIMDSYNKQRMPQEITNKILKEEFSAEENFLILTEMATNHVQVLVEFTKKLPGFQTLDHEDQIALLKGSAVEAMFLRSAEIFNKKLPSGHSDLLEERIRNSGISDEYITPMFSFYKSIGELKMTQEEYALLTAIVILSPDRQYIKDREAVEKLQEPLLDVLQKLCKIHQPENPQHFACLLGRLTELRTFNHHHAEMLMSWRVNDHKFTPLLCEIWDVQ
Summary of the method: (§2)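 Run in agonistic mode (compound alone) or antagonistic mode (compound plus an agonist). Each concentration tested in quadruplicate, at least three times. % activation or % inhibition plotted against concentration, with EC50 or IC50 derived from a sigmoidal dose–response fit.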

[11] = target: T5, Vitamin D3 receptor (Homo sapiens) (UniProt P11473); assay: Effect on VDR activity in GeneBLAzer VDR-UAS-bla HEK 293T cells by fluorescence based analysis; format: cell-based; summary of the method: as §2
T5 sequence (whole entry): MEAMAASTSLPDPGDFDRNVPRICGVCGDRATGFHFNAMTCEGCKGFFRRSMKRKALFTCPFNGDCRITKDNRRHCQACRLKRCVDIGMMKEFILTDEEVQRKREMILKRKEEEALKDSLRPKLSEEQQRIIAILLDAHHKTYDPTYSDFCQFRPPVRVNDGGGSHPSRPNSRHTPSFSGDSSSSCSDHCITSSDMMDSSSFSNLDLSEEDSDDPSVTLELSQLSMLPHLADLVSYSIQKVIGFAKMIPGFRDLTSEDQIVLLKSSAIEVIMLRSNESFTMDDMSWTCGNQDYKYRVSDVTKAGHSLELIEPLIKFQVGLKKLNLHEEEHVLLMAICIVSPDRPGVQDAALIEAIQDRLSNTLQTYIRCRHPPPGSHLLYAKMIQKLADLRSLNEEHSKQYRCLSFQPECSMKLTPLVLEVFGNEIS

[12] = target: T6, Oxysterols receptor LXR-alpha (Homo sapiens) (UniProt Q13133); assay: Effect on LXRalpha activity in GeneBLAzer LXRalpha-UAS-bla HEK 293T cells by fluorescence based analysis; format: cell-based; summary of the method: as §2
T6 sequence (whole entry): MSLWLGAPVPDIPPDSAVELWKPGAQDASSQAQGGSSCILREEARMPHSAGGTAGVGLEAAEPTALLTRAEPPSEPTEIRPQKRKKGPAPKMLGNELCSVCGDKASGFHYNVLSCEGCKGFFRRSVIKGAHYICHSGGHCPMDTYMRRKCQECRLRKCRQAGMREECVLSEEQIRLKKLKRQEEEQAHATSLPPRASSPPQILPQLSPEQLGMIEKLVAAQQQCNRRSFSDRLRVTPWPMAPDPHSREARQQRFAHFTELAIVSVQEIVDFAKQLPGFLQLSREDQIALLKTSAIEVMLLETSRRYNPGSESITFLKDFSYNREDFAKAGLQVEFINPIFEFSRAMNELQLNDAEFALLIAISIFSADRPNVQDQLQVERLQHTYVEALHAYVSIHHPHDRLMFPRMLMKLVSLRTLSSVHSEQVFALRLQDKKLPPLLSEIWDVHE

HepG2 [13] = assay: Effect on CAR activity in human HepG2 cells co-expressing luciferase gene under control of CYP3A4 promoter by luciferase reporter assay; format: cell-based
[14] = target: T7, Nuclear receptor subfamily 1 group I member 2 (Mus musculus, UniProt O54915); assay: Effect on mouse PXR activity by luciferase reporter assay; summary of the method: as §2
T7 sequence (O54915 whole entry): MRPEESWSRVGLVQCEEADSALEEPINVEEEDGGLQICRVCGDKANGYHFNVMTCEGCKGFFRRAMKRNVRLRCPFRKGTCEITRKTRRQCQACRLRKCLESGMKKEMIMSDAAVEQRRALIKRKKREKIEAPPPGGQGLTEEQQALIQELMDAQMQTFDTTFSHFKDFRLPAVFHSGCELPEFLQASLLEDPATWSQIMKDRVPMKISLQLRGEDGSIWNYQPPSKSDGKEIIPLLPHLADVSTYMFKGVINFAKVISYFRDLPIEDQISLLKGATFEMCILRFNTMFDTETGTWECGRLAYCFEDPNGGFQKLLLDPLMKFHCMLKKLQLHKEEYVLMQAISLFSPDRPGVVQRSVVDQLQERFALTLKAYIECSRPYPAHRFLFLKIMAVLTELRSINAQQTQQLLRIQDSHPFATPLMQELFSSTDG

[15] = target: T2, Nuclear receptor subfamily 1 group I member 2; assay: Agonist activity at human PXR in human HepG2 cells co-expressing luciferase gene under control of CYP3A4 promoter assessed as transcriptional activation at 10 uM incubated for 24 hrs by luminescence based analysis relative to control
[16] = target: T2, Nuclear receptor subfamily 1 group I member 2; assay: Agonist activity at human PXR in human HepG2 cells co-expressing luciferase gene under control of CYP3A4 promoter assessed as transcriptional activation incubated for 24 hrs by luminescence based analysis
[17] = target: T2, Nuclear receptor subfamily 1 group I member 2; assay: Antagonist activity at human PXR in human HepG2 cells co-expressing luciferase gene under control of CYP3A4 promoter assessed as inhibition in rifampicin-induced receptor activation at 30 uM incubated for 24 hrs by luminescence based analysis; format: cell-based; conditions: hepg2, 24 h

Compound	inhibition at 24 h, 10 µM (PXR (NR1I2) [1])	Activity [2]	inhibition at 1.017 h, 10 µM [3]	inhibition at 24 h, 10 µM (PXR (NR1I2) [5])	INH [8]	other results
COc1ccc(OC)c(-n2nnc(C(=O)Nc3cc(C(C)(C)C)ccc3OCCN3CCOCC3)c2C)c1	81%	Not Active	68%			pIC50 [4]: 5.85
CCCCOc1ccc(NC(=O)c2nnn(-c3cc(OC)ccc3OC)c2C)cc1C(C)(C)C	73%					inhibition (INH) ([6]; human, 1.017 h, time 61 min): Not Active
CCC[C@H](C)Oc1ccc(C(C)(C)C)cc1NC(=O)c1nnn(-c2cc(C)ccc2OC)c1C		Not Active	90%		Not Active	Activity (HEK-293T): Non-Toxic; Activity (HepG2 [7]): Non-Toxic; pIC50 [6]: 8.40; Activity (HepaRG): Non-Toxic; Activity [9]: Non-Toxic; Activity [10]: inactive; Activity [11]: inactive; Activity [12]: inactive; Activity (HepG2 [13]): inactive; Activity [14]: Not Active
CCCCOc1ccc(C(C)(C)C)cc1NC(=O)c1nnn(-c2cc(OC)ccc2C)c1C			10%		Not Active	activity at 24 h, 10 µM [15]: 16%; pEC50 [16]: 5.78; inhibition (INH) [17]: Not Active
COc1ccc(OC)c(-n2nnc(C(=O)Nc3ccc(NC(C)=O)c(C(C)(C)C)c3)c2C)c1			65%		Not Active	activity at 24 h, 10 µM [15]: 50%; pEC50 [16]: 5.70; inhibition (INH) [17]: Not Active

Further lines, with some results ahead:

inhibition at 24 h, 10 µM (PXR (NR1I2) [1])	Activity [2]	inhibition at 1.017 h, 10 µM [3]	inhibition at 24 h, 10 µM (PXR (NR1I2) [5])	INH [8]	Compound	other results
118%	Not Active	73%			CCOc1ccc(C(C)(C)C)cc1NC(=O)c1nnn(-c2cc(OC)ccc2OC)c1C	
	Not Active		110%		COc1ccc(OC)c(-n2nnc(C(=O)Nc3cc(N(C)C)cc(C(C)(C)C)c3)c2C)c1	
138%	Not Active	67%	104%		COc1ccc(OC)c(-n2nnc(C(=O)Nc3cc(B4OC(C)(C)C(C)(C)O4)cc(C(C)(C)C)c3)c2C)c1	
	Not Active		82%		CCCCN(CCCC)c1cc(NC(=O)c2nnn(-c3cc(OC)ccc3OC)c2C)cc(C(C)(C)C)c1	
